RORA act: activators of orphan receptor RORA, primary screen, cell-based, luminescence; Nuclear receptor ROR-alpha (Homo sapiens), P35398; CHO-K1 Gal4-RORA LBD luciferase reporter; percent increase over mock-subtracted basal signal; activation, % at 10 µM; 65,000 compounds, 1.5% hits; AID 560, 2006;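 active = activation above the mean of all tested compounds plus 3 SD, cut at about 49% in these data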;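 note: 0% = DMSO-treated RORA cells and 100% = added signal equal to DMSO minus mock-transfected cells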
Target sequence (P35398 whole entry, looked up, the tested form may be a part): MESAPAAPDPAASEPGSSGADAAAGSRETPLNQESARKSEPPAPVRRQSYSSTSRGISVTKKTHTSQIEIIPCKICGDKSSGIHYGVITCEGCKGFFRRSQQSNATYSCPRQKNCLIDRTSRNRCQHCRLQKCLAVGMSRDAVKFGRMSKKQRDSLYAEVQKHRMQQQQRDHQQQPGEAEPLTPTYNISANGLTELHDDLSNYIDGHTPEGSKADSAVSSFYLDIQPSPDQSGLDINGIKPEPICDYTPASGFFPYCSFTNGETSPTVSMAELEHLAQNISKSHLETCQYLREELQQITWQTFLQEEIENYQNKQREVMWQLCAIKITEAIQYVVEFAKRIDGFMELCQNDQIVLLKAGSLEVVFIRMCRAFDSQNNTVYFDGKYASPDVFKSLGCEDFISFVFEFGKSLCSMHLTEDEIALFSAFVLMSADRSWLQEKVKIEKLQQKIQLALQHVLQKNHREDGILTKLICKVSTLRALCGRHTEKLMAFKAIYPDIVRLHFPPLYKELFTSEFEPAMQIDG
M1 ag: M1 muscarinic receptor agonists, primary screen, CHO-M1 cells, Fluo-4 calcium, agonist mode; Fluo-4 calcium fluorescence; stronger effect = higher value; B-score at 10 µM; 64,000 compounds, 3% hits; AID 626, 2007;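 active = fluorescence rise, raw or as B-score row- and column-corrected plate score, outside the 99.7% band of its plate's samples, either direction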
SF-1 act: activators of human SF-1, primary screen, cell-based, CHO-K1, Gal4-SF-1 LBD, luciferase luminescence; Steroidogenic factor 1 (Homo sapiens), Q13285; CHO-K1 Gal4-SF-1 LBD luciferase reporter; % increase over DMSO SF-1-specific signal; activation, % at 10 µM; 65,000 compounds, 1.9% hits; AID 522, 2006;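 active = activation above the mean activation of all tested compounds plus 3 SD, cut at about 50% in these data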
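material = CHO-K1 cells with Gal4–hSF-1 LBD chimera plus Gal4-driven luciferase | compound = 10 µM single point, 1% DMSO | incubation = 20 h compound exposure at 37 °C after 1 h cell settling | measured by = SteadyLite luciferase luminescence | evaluation = percent activation relative to DMSO median and mock-transfected background | control set = DMSO negative control and −SF1 background wells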
D1 allo mod: D1 CRE-luciferase signal change, two-sided – cell-based, HEK293 D1, dopamine EC30, D1 allosteric modulator project, primary screen; D(1A) dopamine receptor (Homo sapiens), P21728; dopamine EC30 potentiation; actives deviate in either direction; B-score at 10 µM; 58,000 compounds, 5.9% hits; AID 641, 2007;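 active = luminescence count or its row- and column-corrected plate score outside the 99.7% band of the plate's sample wells, on either side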
M1 antagonist: antagonists of rat M1 muscarinic receptor; Muscarinic acetylcholine receptor M1 (Rattus norvegicus), P08482; CHO-M1 cells, Fluo-4 calcium, ACh EC80 antagonist mode; stronger effect = lower value; B-score at 10 µM; 64,000 compounds, 3.4% hits; AID 628, 2007;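 active = calcium fluorescence response, raw or row-and-column corrected B-score, differing from the plate sample mean either way at a set confidence level, mostly lower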
Htt clearance: clearance of mutant huntingtin inclusions, primary screen, imaging, HeLa Exon1htt(103Q)mCFP, confocal imaging; aggregate imaging; zero = plate's median compound well; inhibition, % at 1.5 µM; 47,000 compounds, 0.42% hits;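 active = inhibition of aggregate fluorescence above about 70%, also judged a hit by eye on the cell image, limit read from the data, passing the limit was not always enough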;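 note: cells exposed to compound for three days before fixation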
M1 antag conf: rat M1 muscarinic receptor antagonists, confirmation, CHO cells, Fluo-4 calcium, duplicate | shares compounds with M1 antagonist | ACh EC80 antagonism; stronger effect = lower value | calcium response (max-min fluorescence) at 10 µM | 1,700 compounds, 43% hits;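 active = calcium response below the same-plate mean of wells given acetylcholine alone at its 80%-effect dose, minus 3 SD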;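 note: raw fluorescence intensity difference in arbitrary instrument units and not normalized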
mGluR4 antag: human mGluR4 response to M1 antagonist hits, M1 allosteric modulator project, cell-based, antagonist mode, secondary assay 1; 1,700 compounds, 0.9% hits; AID 678, 2007; shares compounds with M1 antagonist; CHO-mGluR4 calcium flux, Fluo-4 fluorescence, glutamate EC80; stronger effect = lower value; fluorescence response (max-min) at 10 µM;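 active = fluorescence response below the plate's average for near-maximal glutamate wells, less 3 SD of those wells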;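 note: raw unnormalized fluorescence span taken in the window right after glutamate addition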
* = called active by the depositor. The list is not random: actives were taken first. Their share in the collection is about 11%.

CCCCNC(=O)c1ccccc1C(=O)NCCCC was read as RORA act -1.3, M1 ag -0.169, SF-1 act 4.0, D1 allo mod -0.609, M1 antagonist -3.95*, Htt clearance -45.8, M1 antag conf 660 and mGluR4 antag 227.
For O=C(CN1CCN(Cc2ccccc2)CC1)N1CCCc2c1c(=O)oc1ccc(O)cc21 the results were RORA act 8.3, M1 ag -0.000196, SF-1 act 13.3, D1 allo mod -0.11, M1 antagonist -6.13*, Htt clearance 37.3, M1 antag conf 334* and mGluR4 antag 222.
Screening O=C1C=C(NCCN2CCOCC2)CC(c2ccccc2)C1 (configuration not stated) returned Htt clearance 35.3.
For CCCOc1ccc2oc(=O)c3c(c2c1)CCCN3C(=O)CN(C)Cc1ccccc1 the results were RORA act -1.2, M1 ag -0.224, SF-1 act -13.2, D1 allo mod -0.00708, M1 antagonist -6.53*, Htt clearance -3.8, M1 antag conf 386* and mGluR4 antag 265.
COc1cc2cc(C(c3nnnn3C3CCCC3)N(C)C3CCCCC3)c(=O)[nH]c2cc1OC (configuration not stated) was read as RORA act 28.0, M1 ag 0.349, SF-1 act 9.8, D1 allo mod -1.06, M1 antagonist 0.844 and Htt clearance -12.1.
Screening COC(=O)c1ccccc1NC(=O)c1cc(-c2cccs2)on1 returned RORA act 1.9, M1 ag -1.3, SF-1 act -7.2, D1 allo mod -0.012, M1 antagonist -2.59*, Htt clearance -24.6, M1 antag conf 653 and mGluR4 antag 198.
Screening CCCCOc1ccc(CN2CCC(O)CC2)cc1 returned RORA act -11.9, M1 ag -0.329, SF-1 act 4.3, D1 allo mod 0.0401, M1 antagonist -2.2*, M1 antag conf 518 and mGluR4 antag 257.
Cn1nnc(NC(=O)c2ccco2)n1 was read as RORA act -1.0, M1 ag -0.149, SF-1 act 22.6, D1 allo mod 0.205, M1 antagonist -0.0946 and Htt clearance 34.8.
For CCCCCCSC1=C(C#N)C(=O)NC2(CCCCC2)S1 the results were Htt clearance -78.7.
Screening Cn1c(OCc2cccnc2)nc2c1c(=O)n(Cc1ccccc1)c(=O)n2C returned RORA act -11.2, M1 ag 2.42, SF-1 act -1.7, M1 antagonist 0.51 and Htt clearance 19.0.
CCc1ccc(NS(=O)(=O)c2cccs2)cc1 was read as RORA act -1.3, M1 ag 1.77, SF-1 act 2.3, D1 allo mod 0.901, M1 antagonist -0.0303 and Htt clearance inconclusive.
For COc1ccccc1N1CCN(C(c2cccs2)C(C)NC(=O)c2cccs2)CC1 (configuration not stated) the results were RORA act 0.4, M1 ag 0.872, SF-1 act -3.0, M1 antagonist 0.357 and Htt clearance 26.2.
For CCOC(=O)N1CCC(N2C(=O)c3ccccc3C2Nc2cc(C(=O)OC)cc(C(=O)OC)c2)CC1 (configuration not stated) the results were RORA act 20.8, M1 ag -0.123, SF-1 act -9.9, D1 allo mod 2.27, M1 antagonist -2.81*, M1 antag conf 695 and mGluR4 antag 198.
CC1CCN(c2c(NCc3ccc(C(=O)NCC4COc5ccccc5O4)cc3)c(=O)c2=O)CC1 (configuration not stated) was read as RORA act 11.7, M1 ag -0.0761, SF-1 act -3.3, D1 allo mod -0.211 and M1 antagonist 0.386.
For O=C(C(Cc1ccccc1)NS(=O)(=O)c1cccc2cccnc12)N1CCc2ccccc21 (configuration not stated) the results were Htt clearance 56.3.
Screening Cc1ccc(O)c(C(=O)c2cc(C#N)c(=O)n(-c3c(C)n(C)n(-c4ccccc4)c3=O)c2)c1 returned Htt clearance 42.2.
`CCN(C1CCCCC1)S(=O)(=O)c1ccc(S(=O)(=O)N2CCN(CCC#N)CC2)cc1` gave RORA act 23.7, M1 ag 0.046, SF-1 act -1.3, D1 allo mod -0.402, M1 antagonist -1.52*, Htt clearance -31.9, M1 antag conf 327* and mGluR4 antag 206.
`Cn1c(Sc2nc3ccccc3n2C)nc2ccccc21` gave RORA act -12.7, M1 ag 0.107, SF-1 act -18.7, D1 allo mod 0.378 and M1 antagonist -0.00654.
`O=C(NCc1ccc(F)cc1)c1cc(-c2ccco2)on1` gave RORA act -4.5, M1 ag -0.733, SF-1 act 5.4, D1 allo mod 1.21, M1 antagonist -3.86*, Htt clearance 4.5, M1 antag conf 673 and mGluR4 antag 177.
Screening CCOc1ccccc1Oc1coc2cc(OC(=O)c3ccco3)ccc2c1=O returned RORA act 4.1, M1 ag 0.728, SF-1 act 13.3, D1 allo mod -0.0265, M1 antagonist 0.711 and Htt clearance 0.1.
Screening Cc1ccc(-n2ncc3c(NCC4CCCO4)ncnc32)c(C)c1 (configuration not stated) returned RORA act -12.1, M1 ag 0, SF-1 act 0.8, D1 allo mod -0.498, M1 antagonist -3.61*, Htt clearance 18.3, M1 antag conf 504 and mGluR4 antag 167.
CCCCNS(=O)(=O)c1ccc2nc(SCC(=O)N3CC(C)OC(C)C3)[nH]c2c1 (configuration not stated) was read as Htt clearance -7.0.
COc1ccc(CNC(=O)c2ccc(=O)oc2)cc1OC was read as RORA act 3.7, M1 ag -0.0792, SF-1 act 8.4, D1 allo mod 0.00283, M1 antagonist -0.123 and Htt clearance 0.5.
